The text below walks through data of ChEMBL document CHEMBL3085764, “Azole-carbodithioate hybrids as vaginal anti-Candida contraceptive agents: design, synthesis and docking studies” (Eur J Med Chem, 2013).

The structures appear in SMILES notation. Values after ≈ are worked out from the molar mass of the structure shown. A value given as a limit tells only on which side of the number the result lay.

Test [1] relates to Candida albicans. Put plainly: Antifungal activity against Candida albicans clinical isolate after 48 hrs by broth microdilution technique. Type of test: functional, organism-based. In short, it runs like this: (§1)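 MIC by broth microdilution following NCCLS guidelines, in RPMI 1640 buffered with MOPS. Starting inoculum 1-5 × 10^3 CFU/mL. Plates incubated at 35 °C. MIC and IC50 read spectrophotometrically at 492 nm after 48 h.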
On the technique in general: Dilution methods test growth across graded concentrations, often in twofold steps.

Test [2] can be described thus: Spermicidal activity in human semen assessed as sperm immobilization at 1.0 % w/v up to 30 seconds by phase contrast microscopy. Type of test: functional.
In test [3] the test system is Candida albicans. Put plainly: Antifungal activity against Candida albicans ATCC 10231 after 48 hrs by broth microdilution technique. Particulars: ATCC 10231, 48 h. Type of test: functional, organism-based. In short, it runs like this:
as §1

Test [4] can be described thus: Spermicidal activity in human semen assessed as sperm immobilization at 0.1 % w/v up to 30 seconds by phase contrast microscopy. Type of test: functional.
The subject of test [5] is Cryptococcus neoformans. In words: Antifungal activity against Cryptococcus neoformans after 48 hrs by broth microdilution technique. Format: functional, organism-based. Summed up:
as §1

The subject of test [6] is Escherichia coli. Put plainly: Antibacterial activity against Escherichia coli ATCC 9637 after 48 hrs by broth microdilution technique. The settings on record: ATCC 9637, 48 h. Type of test: functional. Summed up:
(§2)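 Broth microdilution following NCCLS guidelines in Mueller Hinton broth. Inoculum held at 1-5 × 10^3 cfu/mL. Plates incubated at 35 °C in a moist, dark chamber for 48 h. MIC and IC50 read spectrophotometrically at 492 nm.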

Test [7] deals with Klebsiella pneumoniae. In words: Antibacterial activity against Klebsiella pneumoniae after 48 hrs by broth microdilution technique. Type of test: functional. In short, it runs like this: as §2
Test [8] concerns Candida albicans. In words: Antifungal activity against Candida albicans MTCC 183 after 48 hrs by broth microdilution technique. Format: functional, organism-based. The settings on record: MTCC 183, 48 h. In short, it runs like this:
as §1

Test [9] relates to Aspergillus fumigatus. In words: Antifungal activity against Aspergillus fumigatus after 48 hrs by broth microdilution technique. Format: functional, organism-based. In short, it runs like this:
as §1

The test system of test [10] is Candida albicans. In words: Antifungal activity against Candida albicans after 48 hrs by broth microdilution technique. Format: functional, organism-based. Summed up:
as §1

The subject of test [11] is Trichophyton mentagrophytes. Put plainly: Antifungal activity against Trichophyton mentagrophytes after 48 hrs by broth microdilution technique. Format: functional, organism-based. In short, it runs like this: as §1
The subject of test [12] is Trichomonas vaginalis. Put plainly: Trichomonacidal activity against Trichomonas vaginalis after 48 hrs by trypan blue exclusion assay. Format: functional. The settings on record: read-out: MEC. In short, it runs like this:
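T. vaginalis in log phase, grown in TYM with 10% FCS, vitamin mixture and penicillin/streptomycin at 37 °C. DMSO stocks ([…]) serially diluted in TYM down to 0.1 µg/mL; DMSO/TYM vehicle controls. 5 × 10^4 trophozoites added and incubated anaerobically at 37 °C. Viability checked by trypan blue from 3 to 48 h. MIC = lowest concentration killing all cells by 48 h. Three repeats.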

Test [13] relates to Staphylococcus aureus. In words: Antibacterial activity against Staphylococcus aureus ATCC 25923 after 48 hrs by broth microdilution technique. Format: functional. The settings on record: ATCC 25923, 48 h. Summed up: as §2
The test system of test [14] is Candida parapsilosis. In words: Antifungal activity against Candida parapsilosis ATCC 22019 after 48 hrs by broth microdilution technique. Type of test: functional, organism-based. Particulars: Lodderomyces parapsilosis, ATCC 22019, 48 h. Summed up: as §1
The test system of test [15] is Pseudomonas aeruginosa. In words: Antibacterial activity against Pseudomonas aeruginosa ATCC BAA-427 after 48 hrs by broth microdilution technique. Format: functional. Particulars: ATCC BAA-427, 48 h. Summed up: as §2
The subject of test [16] is Sporothrix schenckii. In words: Antifungal activity against Sporothrix schenckii after 48 hrs by broth microdilution technique. Type of test: functional, organism-based. Summed up: as §1
For test [17], the system named is Candida albicans. In words: Antifungal activity against Candida albicans clinical isolate CDRI after 48 hrs by broth microdilution technique. Type of test: functional, organism-based. In short, it runs like this:
as §1

Turning to `O=C1c2ccccc2C(=O)N1CCSC(=S)n1ccnc1`, the concentration for half-maximal inhibition (IC50) was 16 µg/mL (≈ 50.5 µM) in test [1]; 19.5 µg/mL (≈ 61.5 µM) in test [3]; 28.6 µg/mL (≈ 90.1 µM) in test [5]; 11.1 µg/mL (≈ 34.9 µM) in test [8]; over 50 µg/mL in test [9]; 5.45 µg/mL (≈ 17.2 µM) in test [10]. Further, the IC50 in test [11] is 6.15 µg/mL (≈ 19.4 µM); in test [14], over 50 µg/mL; in [16], 4.17 µg/mL (≈ 13.1 µM); in test [17], 30.9 µg/mL (≈ 97.5 µM). Besides, the Activity in test [2] was 100%; in test [4] it was 0%. Besides, the minimal inhibitory concentration (MIC) in test [6], in test [7], in test [13] and in [15] was at least 50 µg/mL each time. The minimal effective concentration in test [12] is over 200 µg/mL.

Consider `CCCCCCCCSC(=S)n1cnc2ccccc21`, for which the concentration for half-maximal inhibition (IC50) in test [1], in test [3], in test [5], in test [8], in [9] and in test [10] was over 50 µg/mL in each case. For the same molecule, the IC50 in test [11], in test [14], in test [16] and in [17] was over 50 µg/mL each time. Further, the results for the Activity in test [2] and in [4] were 95% and 0%, respectively. In addition, the MIC in [6], in test [7], in test [13] and in test [15] was at least 50 µg/mL in each case. The minimal effective concentration in test [12] was over 200 µg/mL.

For the molecule `C=CCSC(=S)n1cncn1`, the IC50 in test [1] was over 50 µg/mL; in [3] it was over 50 µg/mL; in test [5], over 50 µg/mL; in test [8], over 50 µg/mL; in test [9] it was over 50 µg/mL; in [10], 2.53 µg/mL (≈ 13.7 µM). Further, the 50% inhibitory concentration (IC50) in test [11] is over 50 µg/mL; in test [14], over 50 µg/mL; in [16], 5.78 µg/mL (≈ 31.2 µM); in test [17] it was 45.5 µg/mL (≈ 246 µM). For the same molecule, the Activity in test [2] stood at 100%; in [4], 0%. The MIC in test [6], in test [7], in test [13] and in test [15] was at least 50 µg/mL in each case. Besides, the minimal effective concentration in test [12] was over 200 µg/mL.

For the molecule `CCCCCCCCCCCCCCCCSC(=S)n1ccnc1C`, the IC50 in test [1], in [3], in test [5], in test [8], in test [9] and in test [10] was over 50 µg/mL throughout. Also, the IC50 in [11] is 7.07 µg/mL (≈ 18.5 µM); in test [14], over 50 µg/mL; in [16], over 50 µg/mL; in [17], over 50 µg/mL. For the same molecule, the values for the Activity in test [2] and in [4] were 95% and 0%, respectively. The MIC in [6], in test [7], in [13] and in test [15] was at least 50 µg/mL in each case. Further, in test [12], the minimal effective concentration is over 200 µg/mL.

As to `Cn1nnc2ccccc21`, the IC50 in test [1], in test [3], in test [5], in [8], in [9] and in test [10] was over 50 µg/mL in each case. For the same molecule, the concentration for half-maximal inhibition (IC50) in test [11] was over 50 µg/mL; in test [14] it was over 50 µg/mL; in [16] it was 1.58 µg/mL (≈ 11.9 µM); in test [17], over 50 µg/mL. Further, the Activity in test [2] and in [4] was 0% each time. Besides, the minimal inhibitory concentration (MIC) in [6], in test [7], in [13] and in test [15] was at least 50 µg/mL throughout. Besides, in test [12], the minimal effective concentration is over 200 µg/mL.

For `N#CCCCSC(=S)n1ccnc1`, the IC50 was 10.8 µg/mL (≈ 51 µM) in test [1]; over 50 µg/mL in [3]; over 50 µg/mL in test [5]; over 50 µg/mL in [8]; over 50 µg/mL in test [9]; over 50 µg/mL in test [10]. The half-inhibitory concentration (IC50) in test [14] was 5.27 µg/mL (≈ 24.9 µM); in test [16], over 50 µg/mL; in [17], 43.5 µg/mL (≈ 206 µM). For the same molecule, the Activity in test [2] is listed as 100%; in test [4] it was 92%. Besides, the MIC in test [6], in [7], in [13] and in test [15] was at least 50 µg/mL throughout. Also, the minimal effective concentration in test [12] is over 200 µg/mL.

For orientation: IC50 means the concentration that gives 50% inhibition. Lower therefore signals higher potency. For orientation: MIC means the lowest concentration that inhibits growth of the organism. Read a high MIC as weaker potency.
